MrgX1 PAM – positive allosteric modulators of MrgX1, primary screen, HEK293 cells, Fluo-4 calcium flux; Mas-related G-protein coupled receptor member X1 (Homo sapiens), Q96LB2; FDSS; active compounds read high; B-score at 10 µM; 310,000 tested, 0.63% active; AID 588675, 2011;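 active means plate-corrected calcium response at least 3 library SD above typical, normal starting fluorescence, not activating the receptor alone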;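 further: compound read alongside a low EC10 to EC30 dose of BAM8-22 agonist; peak minus trough fluorescence over baseline measured at the second addition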
Target sequence (Q96LB2 whole entry, looked up): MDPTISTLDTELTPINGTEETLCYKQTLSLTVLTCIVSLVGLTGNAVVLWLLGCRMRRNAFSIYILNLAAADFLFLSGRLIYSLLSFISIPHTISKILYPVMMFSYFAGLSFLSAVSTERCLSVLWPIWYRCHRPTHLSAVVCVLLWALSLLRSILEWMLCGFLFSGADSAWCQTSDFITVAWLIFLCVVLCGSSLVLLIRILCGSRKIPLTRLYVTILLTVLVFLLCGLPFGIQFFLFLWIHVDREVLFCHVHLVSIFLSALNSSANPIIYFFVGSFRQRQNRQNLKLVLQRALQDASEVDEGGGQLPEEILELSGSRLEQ
RGS4 pot – RGS4 potentiators or activators, primary screen, cell-based, HEK293 M3R inducible RGS4, calcium flux; 310,000 tested, 0.92% active; carbachol calcium flux Fluo4; active compounds read low; B-score at 10 µM; AID 463111, 2010;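 active means B-score of the integrated calcium signal more than 4 SD below the library mean, with starting fluorescence not abnormally high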;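 further: negative B-score means reduced calcium response which marks RGS4 activation or potentiation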
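test system = M3R-expressing HEK293 line, RGS4 induced by doxycycline | probe or stimulus = carbachol at ECmax as muscarinic agonist stimulus | timing = dye loading 30 min 37 °C, buffer rest 30 min RT | signal = calcium dye Fluo4 fluorescence | evaluation = B score from integrated fluorescence ratio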
MrgX1 antagonist – antagonists of human MrgX1 receptor, primary screen, HEK293 cells, Fluo-4 calcium flux; Mas-related G-protein coupled receptor member X1 (Homo sapiens), Q96LB2; BAM8-22 antagonism; active compounds read low; B-score at 10 µM; 310,000 tested, 1.3% active;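 active means calcium-response B-score plate-corrected more than 3 library SD below zero, starting fluorescence within 5 deviations, no agonist response on first addition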;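 further: peak minus trough fluorescence over baseline after final BAM8-22 challenge near maximal dose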
MrgX1 agonist – agonists of human MrgX1 receptor, primary screen, HEK293 cells, Fluo-4 calcium flux; Mas-related G-protein coupled receptor member X1 (Homo sapiens), Q96LB2; Fluo-4 calcium fluorescence, agonist mode; active compounds read high; B-score at 10 µM; 310,000 tested, 0.44% active;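 active means calcium response B-score plate-corrected fluorescence ratio at least 3 library SD, with starting fluorescence B-score inside 5 SD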
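Assay system: stable human MrgX1 HEK293 cell line. Quantity: 15,000 cells per well. Schedule: cells plated overnight, dye loaded 0.5 h 37 °C, 0.5 h room temperature. Detection: Fluo-4 NW calcium-flux fluorescence, kinetic read. Read-out basis: peak-minus-minimum fluorescence over baseline, converted to B scores. Control set: positive and negative control wells on each plate.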
RGS4 inh – RGS4 inhibitors, primary screen, cell-based, HEK293 M3R inducible RGS4, calcium flux | Regulator of G-protein signaling 4 (Homo sapiens), P49798 | Fluo-4 calcium flux; active compounds read high; triggered by carbachol at its EC20 | B-score at 10 µM | 310,000 tested, 0.45% active | AID 463165, 2010;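 active means B-score, a plate-corrected calcium signal, over three deviations above library mean, with baseline fluorescence within five deviations of library mean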;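 further: RGS4 expression induced by doxycycline in cells with stable M3 receptor; B-score is computed from the integrated fluorescence ratio over baseline after carbachol; higher B-score means a larger calcium signal and so more RGS4 inhibition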
Target sequence (P49798 whole entry, looked up): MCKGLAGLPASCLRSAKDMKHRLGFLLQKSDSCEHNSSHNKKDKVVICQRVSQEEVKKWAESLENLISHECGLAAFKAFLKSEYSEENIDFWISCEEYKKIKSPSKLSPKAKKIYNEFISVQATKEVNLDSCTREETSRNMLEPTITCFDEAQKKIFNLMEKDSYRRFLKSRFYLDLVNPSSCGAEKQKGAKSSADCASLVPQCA
MrgX1 antag conf – MrgX1 receptor antagonists, duplicate retest, confirmation, HEK293 cells, Fluo-4 calcium flux; shares compounds with MrgX1 antagonist; BAM8-22 calcium flux; active compounds read low; remaining BAM8-22 calcium response % of control (active compounds read low), % at 10 µM; 2,300 tested, 19% active; AID 602420, 2012;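 active means remaining agonist calcium response no higher than 100% minus 3 SD of agonist-only control wells, with starting fluorescence near control levels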;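 further: agonist BAM8-22 given at a near maximal EC90 to ECmax level; peak minus minimum fluorescence divided by baseline after agonist addition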
HEK293 Ca flux – nonspecific calcium signal in parental HEK293, confirmation, counter-screen for MrgX1 antagonist project, parental HEK293 cells, Fluo-4 calcium flux. shares compounds with MrgX1 antagonist. Fluo-4 calcium fluorescence, FDSS. fluorescence ratio F(max-min)/F0 at 10 µM. 4,000 tested, 2% active. AID 624111, 2012;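 active means duplicate-averaged calcium fluorescence ratio at least three times the standard deviation of buffer wells, a nonspecific response in parental cells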
HEK293 Ca counter – calcium response in parental HEK293 cells, primary screen, counter-screen for MrgX1 allosteric activator project, cell-based, Fluo-4 calcium flux, duplicate; shares compounds with MrgX1 antagonist; Fluo-4 fluorescence ratio; active compounds read high; fluorescence ratio F(max-min)/F0 at 10 µM; 4,000 tested, 0.4% active;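 active means calcium fluorescence ratio, averaged over duplicates, at least 3 SD of the buffer-well ratio, meaning a nonspecific response in receptor-free cells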;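 further: untransfected parental HEK293 lacking MrgX1 used as counterscreen for MrgX1 allosteric activators; fluorescence change taken during the second addition on a kinetic imager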
HEK293 Ca cntr2 – calcium response in parental HEK293 cells, primary screen, counter-screen for MrgX1 agonist project, cell-based, Fluo-4 calcium flux, duplicate, agonist mode; shares compounds with MrgX1 antagonist; Fluo-4 calcium fluorescence (FDSS); active compounds read high; fluorescence ratio F(max-min)/F0 at 10 µM; 4,000 tested, 8.7% active;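 active means calcium fluorescence ratio at least three times the spread of buffer wells, meaning a non-specific response in parental cells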
The depositor's hits bear a star; i = inactive; · = no result given. Only some compounds are listed: those with a hit (about 3.5% of all), similar ones and a draw of the others.

SMILES	MrgX1 PAM	RGS4 pot	MrgX1 antagonist	MrgX1 agonist	RGS4 inh	MrgX1 antag conf	HEK293 Ca flux	HEK293 Ca counter	HEK293 Ca cntr2
C/C(=N\NC(=O)c1ccc(Cn2cc(Br)cn2)o1)c1cccc(NC(=O)C(C)(C)C)c1	i	i	i	i	i	·	·	·	·
Cc1nn2c(-c3ccccn3)ccnc2c1Br	i	i	i	i	i	·	·	·	·
COc1ccc(CCNc2ccc(C(CC(N)=O)NC(=O)c3ccccc3)cc2[N+](=O)[O-])cc1 (centres undefined)	i	i	i	i	i	·	·	·	·
Cc1[nH]c2ccccc2c(=O)c1CN1CCCCC1	i	i	-6.8*	i	i	i	i	i	i
O=C(O)c1ccc2c(c1)SC1=NS(=O)(=O)CCN12	i	i	-14*	i	i	i	i	i	i
O=C(COC(=O)c1ccc(O)cc1)Nc1ccc(OC(F)F)cc1	i	i	i	i	i	·	·	·	·
CCOC(=O)c1cccc(C(=O)Oc2ccccc2)n1	i	i	i	i	i	·	·	·	·
Cc1ccc(/C=N/N2CCN(Cc3ccccc3)CC2)cc1	i	i	i	i	i	·	·	·	·
CN(C)S(=O)(=O)c1cccc(NC(=O)c2cc(=O)[nH]c3ccccc23)c1	i	i	i	i	i	·	·	·	·
COc1ccccc1C1CCCN1Cc1nc(-c2ccc(C)s2)oc1C (centres undefined)	i	i	i	i	i	·	·	·	·
C/C(=N\NC(=O)Cn1nc(C)c([N+](=O)[O-])c1C)c1ccc(O)cc1	i	i	i	i	i	·	·	·	·
OCCOCCn1c(C(CO)Nc2nc(-c3ccc(F)cc3)cs2)nc2ccccc21 (centres undefined)	i	i	i	i	i	·	·	·	·
COc1cccc(CN(C)C(=O)c2cc(COc3ccc4ncccc4c3)on2)c1	i	i	-6.6*	i	i	69%*	i	i	i
Cc1ccc2c(c1)COc1c3ccc(C(=O)N[C@@H](CO)C(C)C)cc3nn1-2	i	i	-5.7*	i	i	i	i	i	i
CCN(CC(=O)Nc1ccc(NC(C)=O)cc1)C(=O)COc1ccc2ccccc2c1	i	i	i	i	i	·	·	·	·
CC(NC(=S)NC1CCCCC1)c1ccc(C(C)(C)C)cc1 (centres undefined)	i	i	-6.8*	i	i	51%*	i	i	i
Cc1ccc(C2(c3ccc(C)cc3)CC2C(=O)NCc2cccnc2)cc1 (centres undefined)	i	i	i	i	i	·	·	·	·
O=C(O)Cn1nc(-c2ccccc2)oc1=O	i	i	i	i	i	·	·	·	·
CCC(=O)Nc1nnc(S(=O)(=O)N(CC)c2ccc(Cl)cc2)s1	i	i	i	i	i	·	·	·	·
COc1ccc(S(=O)(=O)N2CCN(c3ccccn3)CC2)c(OC)c1	i	i	i	i	i	·	·	·	·
O=C1OCCC1Sc1nc2cc(Cl)ccc2n1Cc1ccccc1 (centres undefined)	i	i	i	i	i	·	·	·	·
O=C(OCCN1C(=O)c2ccccc2C1=O)c1cccs1	i	i	-5*	i	i	i	i	i	i
C=CCn1c(C(C)C)nc2ccccc21	i	i	-6.7*	i	i	i	i	i	i
CC1=NNC(=O)C1Cc1ccc(F)cc1 (centres undefined)	i	i	i	i	i	·	·	·	·
O=C(c1nnsc1S(=O)(=O)c1ccc(Cl)cc1)N1CCOCC1	·	i	·	·	i	·	·	·	·
SMILES	MrgX1 PAM	RGS4 pot	MrgX1 antagonist	MrgX1 agonist	RGS4 inh	MrgX1 antag conf	HEK293 Ca flux	HEK293 Ca counter	HEK293 Ca cntr2
COCCNC(=O)c1cc2c(s1)-c1ccc(Cl)cc1SC2	i	i	i	i	i	·	·	·	·
Cc1cc(/C=C2\SC(=S)N(C)C2=O)c(C)n1-c1ccc(O)cc1	i	i	-11*	i	i	i	i	i	i
O=c1oc2ccccc2c2c1SC(C(F)(F)F)C2 (centres undefined)	i	i	-5.1*	i	i	76%*	i	i	i
COc1ccc(C(=O)COC(=O)CCN2C(=O)C3C4CC(C(Br)C4Br)C3C2=O)cc1 (centres undefined)	i	i	-5.4*	i	i	i	i	i	i
COC(=O)c1sc(-c2ccc(C(C)(C)C)cc2)cc1NC(=O)COCC(=O)O	i	i	-4.7*	i	i	68%*	i	i	60*
CCOc1ccccc1N1CCN(C(=S)Nc2ccc(S(=O)(=O)Nc3ncccn3)cc2)CC1	i	i	i	i	i	·	·	·	·
O=C(Cc1ccc(Cl)cc1)Nc1ccc(N2CCCC2)cc1	i	·	-5.3*	i	·	i	i	i	i
CCSc1nnc(NC(=O)C(CC)Oc2ccccc2)s1 (centres undefined)	i	i	-6.6*	i	i	i	i	i	i
Cn1ccc(-c2cc(C(=O)O)c3ccccc3n2)n1	i	i	i	i	i	·	·	·	·
Cc1ccc(C(=O)NC(=S)Nc2ccc(N3CCOCC3)cc2)c(C)c1	i	i	-5.4*	i	i	i	i	i	i
O=C(NCCC1CCCCN1S(=O)(=O)c1ccc(F)cc1)C(=O)NCC1CCCO1 (centres undefined)	i	i	-6*	i	i	i	i	i	i
CC(=O)c1cccc(NC(=O)C2CC(=O)N(CCc3ccccc3)C2)c1 (centres undefined)	i	i	-5.2*	i	i	i	i	i	i
